Laboratory results as given in ChEMBL document CHEMBL3526081 (Drug Metab Dispos, 2011).

What was measured:
Liver microsome [1] = experiment: Drug metabolism in beagle dog liver microsomes assessed as 1alpha-hydroxylcinobufagin formation at 100 uM at 37 degC after 30 mins by UFLC-ESI-MS analysis in presence of 1 uM ketoconazole CYP3A4 inhibitor; assay type: ADME, Canis lupus familiaris; conditions: 0.5 h
Method in brief: (§1)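 Chemical inhibition: selective P450 inhibitors (furafylline, sulfaphenazole, ketoconazole) added to liver microsome incubations in 100 mM potassium phosphate pH 7.4 with NADPH-generating system at 37°C. Hydroxylated metabolite formation quantified by UFLC at 294 nm against standards. Mean ± S.D. of three experiments in duplicate.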

[2] = Drug metabolism in cynomolgus monkey liver microsomes assessed as 5beta-hydroxylcinobufagin formation at 100 uM at 37 degC after 30 mins by UFLC-ESI-MS analysis in presence of NADPH-generating system; assay type: ADME, Macaca fascicularis; conditions: 0.5 h
Method in brief: (§2)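 Liver microsomes (0.3 mg protein/ml) incubated with 100 µM substrate at 37°C for 30 min, in 100 mM potassium phosphate pH 7.4 with NADPH-generating system (1 mM NADP+, 10 mM glucose 6-phosphate, 1 unit/ml G6PDH, 4 mM MgCl2). Acetonitrile ≤1% final. Stopped with ice-cold acetonitrile and centrifuged. Metabolites identified by UFLC-ESI-MS and quantified by UFLC-DAD at 294 nm against authentic standard curves.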

[3] = Drug metabolism in Swiss-Hauschka (ICR) mouse liver microsomes assessed as 1alpha-hydroxylcinobufagin formation per mg of protein at 100 uM at 37 degC after 30 mins by UFLC-ESI-MS analysis; assay type: ADME; conditions: 0.5 h; method in brief: as §2
[4] = Drug metabolism in Swiss-Hauschka (ICR) mouse liver microsomes assessed as 1alpha-hydroxylcinobufagin formation at 100 uM at 37 degC after 30 mins by UFLC-ESI-MS analysis in presence of 10 uM sulfaphenazole CYP2C9 inhibitor; assay type: ADME; conditions: 0.5 h; method in brief: as §1
[5] = Drug metabolism in Colony-bred Chinese Bama minipig liver microsomes assessed as 5beta-hydroxylcinobufaginn formation at 100 uM at 37 degC after 30 mins by UFLC-ESI-MS analysis; assay type: ADME, Sus scrofa; conditions: pig, 0.5 h, read-out: Km(app); method in brief: as §2
[6] = Drug metabolism in Colony-bred Chinese Bama minipig liver microsomes assessed as 1alpha-hydroxylcinobufagin formation at 100 uM at 37 degC after 30 mins by UFLC-ESI-MS analysis in presence of 10 uM sulfaphenazole CYP2C9 inhibitor; assay type: ADME, Sus scrofa; conditions: pig, 0.5 h; method in brief: as §1
Liver microsome [7] = experiment: Drug metabolism in human liver microsomes assessed as 5beta-hydroxylcinobufaginn formation per mg of protein at 100 uM […] by UFLC-ESI-MS analysis; assay type: ADME; conditions: 0.5 h
Liver microsome [8] = experiment: Drug metabolism in human liver microsomes assessed as 1alpha-hydroxylcinobufagin formation at 100 uM at 37 degC after 30 mins […] in presence of 2 uM montelukast CYP2C8 inhibitor; assay type: ADME; conditions: 0.5 h
Liver microsome [9] = experiment: Drug metabolism in human liver microsomes assessed as 5beta-hydroxylcinobufagin formation at 100 uM at 37 degC after 30 mins […] in presence of 50 uM triethylenethiophosphoramide CYP2B6 inhibitor; assay type: ADME; conditions: 0.5 h
[10] = Drug metabolism in Colony-bred Chinese Bama minipig liver microsomes assessed as 1alpha-hydroxylcinobufagin formation per mg of protein at 100 uM at 37 degC after 30 mins by UFLC-ESI-MS analysis; assay type: ADME, Sus scrofa; conditions: pig, 0.5 h; method in brief: as §2
Liver microsome [11] = experiment: Drug metabolism in human liver microsomes assessed as 1alpha-hydroxylcinobufagin formation at 100 uM at 37 degC after 30 mins […] in presence of 20 uM omeprazole CYP2C19 inhibitor; assay type: ADME; conditions: 0.5 h
[12] = Drug metabolism in cynomolgus monkey liver microsomes assessed as 1alpha-hydroxylcinobufagin formation at 100 uM at 37 degC after 30 mins by UFLC-ESI-MS analysis; assay type: ADME, Macaca fascicularis; conditions: 0.5 h, read-out: Km(app); method in brief: as §2
[13] = Drug metabolism in cynomolgus monkey liver microsomes assessed as 5beta-hydroxylcinobufaginn formation at 100 uM […] by UFLC-ESI-MS analysis; assay type: ADME, Macaca fascicularis; conditions: 0.5 h, read-out: Km(app)
[14] = Drug level in cynomolgus monkey liver microsomes treated with 100 uM cinobufagin at 37 degC after 30 mins by UFLC-ESI-MS analysis in presence of NADPH-generating system; assay type: ADME, Macaca fascicularis; conditions: 0.5 h; method in brief: as §2
Cytochrome P450 2C8 = molecular target: T1, Cytochrome P450 2C8 (Homo sapiens, UniProt P10632); experiment: Drug level in human recombinant CYP2C8 expressed in insect cells coexpressing NADPH-P450 reductase measured per pmol of enzyme treated with 50 uM cinobufagin at 37 degC after 30 mins by UFLC-DAD-ESI-MS analysis; conditions: 0.5 h
T1 sequence (P10632 whole entry): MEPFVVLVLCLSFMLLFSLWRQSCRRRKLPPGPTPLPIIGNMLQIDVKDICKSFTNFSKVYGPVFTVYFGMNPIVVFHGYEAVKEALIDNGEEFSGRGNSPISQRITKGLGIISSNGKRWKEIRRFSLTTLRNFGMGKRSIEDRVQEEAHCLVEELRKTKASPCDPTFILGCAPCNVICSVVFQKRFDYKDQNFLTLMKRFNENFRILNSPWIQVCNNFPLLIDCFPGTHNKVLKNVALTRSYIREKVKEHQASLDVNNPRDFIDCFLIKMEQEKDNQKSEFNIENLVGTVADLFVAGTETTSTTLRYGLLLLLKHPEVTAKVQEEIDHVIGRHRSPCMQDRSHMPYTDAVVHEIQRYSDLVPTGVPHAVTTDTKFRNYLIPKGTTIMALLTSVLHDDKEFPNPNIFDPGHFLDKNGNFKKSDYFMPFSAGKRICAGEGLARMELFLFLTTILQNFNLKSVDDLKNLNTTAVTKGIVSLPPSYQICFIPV

Cytochrome P450 2B6 = molecular target: T2, Cytochrome P450 2B6 (Homo sapiens, UniProt P20813); experiment: Drug level in human recombinant CYP2B6 expressed in insect cells coexpressing NADPH-P450 reductase measured per pmol of enzyme treated with 50 uM cinobufagin at 37 degC after 30 mins by UFLC-DAD-ESI-MS analysis; conditions: 0.5 h
T2 sequence (P20813 whole entry): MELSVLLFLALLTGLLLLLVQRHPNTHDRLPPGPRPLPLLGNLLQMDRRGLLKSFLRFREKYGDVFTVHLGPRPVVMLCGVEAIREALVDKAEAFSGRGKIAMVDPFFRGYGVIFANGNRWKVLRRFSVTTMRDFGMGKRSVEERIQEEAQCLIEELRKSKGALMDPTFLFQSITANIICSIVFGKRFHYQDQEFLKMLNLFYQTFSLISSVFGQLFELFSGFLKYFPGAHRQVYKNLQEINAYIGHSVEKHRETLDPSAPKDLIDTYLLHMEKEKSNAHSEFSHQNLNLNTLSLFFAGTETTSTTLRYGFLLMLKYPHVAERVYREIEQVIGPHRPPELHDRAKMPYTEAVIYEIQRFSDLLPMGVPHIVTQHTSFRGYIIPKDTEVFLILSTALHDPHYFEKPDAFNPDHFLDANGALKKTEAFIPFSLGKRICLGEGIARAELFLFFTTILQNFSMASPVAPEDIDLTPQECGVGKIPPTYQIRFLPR

Liver microsome [15] = experiment: Drug level in human liver microsomes treated with 100 uM cinobufagin at 37 degC after 30 mins by UFLC-ESI-MS analysis in presence of NADPH-generating system; assay type: ADME; conditions: 0.5 h; method in brief: as §2
[16] = Drug level in Swiss-Hauschka (ICR) mouse liver microsomes treated with 100 uM cinobufagin at 37 degC after 30 mins by UFLC-ESI-MS analysis in presence of NADPH-generating system; assay type: ADME; conditions: 0.5 h; method in brief: as §2

Compound	Drug metabolism (Liver microsome [1])	Drug metabolism [2]	Vmax [3]	Drug metabolism [4]	Km [5]	Drug metabolism [6]	Vmax (Liver microsome [7])	Drug metabolism (Liver microsome [8])	Drug metabolism (Liver microsome [9])	Vmax [10]	Drug metabolism (Liver microsome [11])	Km [12]	Km [13]	Drug metabolism [14]	Drug metabolism (Cytochrome P450 2C8)	Drug metabolism (Cytochrome P450 2B6)	Drug metabolism (Liver microsome [15])	Drug metabolism [16]
CC(=O)O[C@H]1[C@H]2O[C@]23[C@@H]2CC[C@@H]4C[C@@H](O)CC[C@]4(C)[C@H]2CC[C@]3(C)[C@H]1c1ccc(=O)oc1 [CINOBUFAGIN]	metabolite_not_detected	metabolite_detected	8.39 nmol/min/mg	metabolite_detected	11.9 µM	metabolite_detected	1.17 nmol/min/mg	metabolite_detected	metabolite_detected	0.25 nmol/min/mg	metabolite_detected	34.2 µM	8.5 µM	–	–	–	–	–
CC(=O)O[C@H]1[C@H]2O[C@]23[C@@H]2CC[C@@H]4C[C@@H](O)C[C@H](O)[C@]4(C)[C@H]2CC[C@]3(C)[C@H]1c1ccc(=O)oc1	–	–	–	–	–	–	–	–	–	–	–	–	–	metabolite_detected	< 0.01 pmol/min	< 0.01 pmol/min	metabolite_detected	metabolite_detected
CC(=O)O[C@H]1[C@H]2O[C@]23[C@@H]2CC[C@]4(O)C[C@@H](O)CC[C@]4(C)[C@H]2CC[C@]3(C)[C@H]1c1ccc(=O)oc1 [CINOBUFOTALIN]	–	–	–	–	–	–	–	–	–	–	–	–	–	metabolite_detected	< 0.01 pmol/min	< 0.01 pmol/min	metabolite_detected	metabolite_detected
